Screens: PubChem, Broad Institute
An excerpt weighted towards active compounds, which were near 3.3% of everything screened.
DENV2 CPE: inhibitors of DENV2 cytopathic effect, primary screen, cell-based, plate reader, single concentration; CPE inhibition, % at 9.99 µM; DENV2-infected cells, cytopathic effect rescue; 350,000 compounds, 1.7% hits; in the data active means CPE inhibition above about 20%, passing the limit was not always enough; inconclusive means no clear call, values can overlap the other calls; tested in BHK-21 cells;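 further: 0% = median of neutral control wells and 100% = median of positive control wells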
C2C12 statin: suppressors of statin myotoxicity in C2C12 myotubes, primary screen, cell-based, single point, plate reader; C2C12 myotubes + simvastatin, ATP luminescence, 48 h; scaled: DMSO 0, geranylgeraniol control 100; rescue of ATP level, % at 7.49 µM; 330,000 compounds, 0.78% hits; AID 602340, 2012;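 active means mean ATP rescue above about 67%, or every replicate alone reaching that limit, limit read from the data, passing the limit was not always enough; inconclusive means no clear call, values can overlap the other calls; inactive means mean under the limit and some replicate under it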;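 further: myotubes were challenged with 10 µM simvastatin during compound exposure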
XiGFP reactiv: activators of inactive X chromosome reactivation, primary screen, imaging, XiGFP fibroblasts, GFP high-content imaging, set 2; XiGFP mouse fibroblasts, % GFP-positive cells imaging, 3 d; cells co-treated with 5-aza-dC sensitizer; scaled so ellipticine positive control = 100%; activation, % at 7.58 µM; 360,000 compounds, 0.055% hits; AID 743238, 2013;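 active means mean normalized replicate activation at least 10% and every replicate at or above 10%; inconclusive means only one of the two criteria met; inactive means mean below 10% and not all replicates reach 10%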;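 further: 0% = median of on-plate neutral control wells and 100% = ellipticine 6 µM median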
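System: 68-5-11 XiGFP fibroblast line | Buffer or medium: DMEM containing 5-aza-dC | Compound: Single point | Times: Compounds 3 days, fix/stain 15 min at room temperature | Benchmarks: Positive control ellipticine, 6 µM final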
FGF22 binding: binders of human FGF22 protein, primary screen, FGF22 synaptogenesis inhibitor project, biophysical, thermal shift, single point. 340,000 compounds, 1.5% hits. Fibroblast growth factor 22 (Homo sapiens), Q9HCT0. recombinant FGF22 thermal shift, SYPRO orange fluorescence; percent of sucrose octasulfate shift, DMSO zero. activity (Tm shift, normalised), % at 9.99 µM;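 active means mean Tm shift, scaled 0 neutral to 100 positive control, at about 1.3% or above, every replicate too, limit read from the data; inconclusive means no clear call, values can overlap the other calls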
PglD inh: C. jejuni PglD acetyltransferase inhibitors, primary screen, biochemical, DTNB colorimetric, single point; purified PglD enzyme, DTNB colorimetric CoA detection; inhibition, % at 12.5 µM; 360,000 compounds, 0.098% hits; AID 602405, 2012; in the data active means inhibition above about 16%, passing the limit was not always enough; inconclusive means no clear call, values can overlap the other calls
E-selectin induc: E-selectin induction in HUVECs, primary screen, imaging, HUVEC, immunofluorescence imaging, single point; P16581; normalized: neutral wells 0, TNF-alpha wells 100; activation, % at 7.58 µM; 260,000 compounds, 0.37% hits;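 active means mean E-selectin-positive cell signal at least 10% of the positive control, reached in at least 60% of replicates, without over 20% cell loss; inconclusive means no rule given, readout overlaps actives, possibly toxicity-flagged; inactive means the rest, including those meeting only one limit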
Target sequence (P16581 whole entry, looked up): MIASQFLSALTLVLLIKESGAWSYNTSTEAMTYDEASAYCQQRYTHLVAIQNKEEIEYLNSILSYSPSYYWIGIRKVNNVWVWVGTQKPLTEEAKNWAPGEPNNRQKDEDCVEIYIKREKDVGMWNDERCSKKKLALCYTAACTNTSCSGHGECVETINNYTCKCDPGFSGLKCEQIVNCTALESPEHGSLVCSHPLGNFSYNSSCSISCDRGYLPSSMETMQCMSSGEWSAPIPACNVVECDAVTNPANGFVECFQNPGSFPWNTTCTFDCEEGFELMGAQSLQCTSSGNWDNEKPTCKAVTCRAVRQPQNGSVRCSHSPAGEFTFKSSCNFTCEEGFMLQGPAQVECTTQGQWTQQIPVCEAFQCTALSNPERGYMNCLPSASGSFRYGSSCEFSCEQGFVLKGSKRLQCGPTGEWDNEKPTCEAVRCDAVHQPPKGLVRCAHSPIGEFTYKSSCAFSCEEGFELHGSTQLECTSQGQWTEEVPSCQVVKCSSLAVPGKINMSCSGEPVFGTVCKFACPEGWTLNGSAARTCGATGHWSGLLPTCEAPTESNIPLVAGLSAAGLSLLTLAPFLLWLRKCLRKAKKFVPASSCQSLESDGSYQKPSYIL
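Read-out: % PE-positive cells | Test system: HUVEC | Doses: One compound dose added by pin transfer | Buffer or medium: EGM-2 over gelatin coat | Signal: Immunofluorescence imaging | Benchmarks: TNF-alpha, DMSO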
Numbers without * were called inactive; ! = not confirmed by another sample.

Screening CCOc1ccc(NC(=O)CN(c2ccc(OC)cc2)S(C)(=O)=O)cc1 returned C2C12 statin 111* and PglD inh -3.
For CCS(=O)(=O)NCC[C@@H]1CC[C@@H](NS(=O)(=O)c2ccccc2C)[C@H](CO)O1 the results were DENV2 CPE 50*, C2C12 statin -2, XiGFP reactiv 0, FGF22 binding 0, PglD inh -2 and E-selectin induc 0.
Screening COc1cccc(C2=NOC(C(=O)Nc3cccnc3Cl)C2)c1 (stereo not given) returned DENV2 CPE 8, C2C12 statin 13, XiGFP reactiv 0 and FGF22 binding 44*.
Screening O=C(CSc1cccc[n+]1[O-])CSc1cccc[n+]1[O-] returned DENV2 CPE -1, XiGFP reactiv 0 and FGF22 binding 43*.
`CC(=O)c1ccc(Nc2nc(N3CCOCC3)nc(N3CCOCC3)n2)cc1` gave DENV2 CPE -9, C2C12 statin -15, XiGFP reactiv 0, FGF22 binding 0 and PglD inh -7.
For C[C@@H]1CN([C@@H](C)CO)C(=O)c2cc(NC(=O)Nc3ccccc3)ccc2O[C@@H](C)CCCCO[C@@H]1CN(C)C(=O)C1CCCCC1 the results were DENV2 CPE -7, XiGFP reactiv 1, FGF22 binding 0, PglD inh 0 and E-selectin induc 1.
Screening COc1ccc(NC(=O)Nc2ccc3c(c2)C(=O)N([C@H](C)CO)C[C@@H](C)[C@@H](CN(C)C(=O)c2ccccc2)OCCCC[C@H](C)O3)cc1 returned DENV2 CPE 2, C2C12 statin 39, XiGFP reactiv -1, FGF22 binding 0, PglD inh -2 and E-selectin induc 1.
Screening C[C@@H]1CN([C@H](C)CO)S(=O)(=O)c2ccc(-c3cccc(C#N)c3)cc2O[C@H]1CN(C)C(=O)Nc1cc(F)ccc1F returned DENV2 CPE 29*!, C2C12 statin -16, XiGFP reactiv 0, FGF22 binding 0, PglD inh 1 and E-selectin induc 0.
COc1cccc(OC)c1OCCNCCO was read as PglD inh -9.
For CN1CCN(C(=O)C[C@@H]2CC[C@@H]3[C@H](COC[C@H](O)CN3Cc3cccc(-c4ccncc4)c3)O2)CC1 the results were DENV2 CPE -17, C2C12 statin 0, XiGFP reactiv 0, FGF22 binding 0, PglD inh -1 and E-selectin induc 0.
Screening CC(=O)NNC(=S)Nc1cccc(F)c1 returned DENV2 CPE -4, XiGFP reactiv 0, FGF22 binding 0, PglD inh -1 and E-selectin induc 51*.
`C[C@@H]1CN([C@@H](C)CO)C(=O)Cc2cc(NS(=O)(=O)c3cn(C)cn3)ccc2O[C@H]1CN(C)C(=O)Nc1ccc(C(F)(F)F)cc1` gave DENV2 CPE 0, C2C12 statin 1, XiGFP reactiv -1 and FGF22 binding 0.
For COc1cccc(-c2ccc([C@@H]3[C@@H](CO)N4CCCCN(C(=O)c5ccc(F)cc5)C[C@@H]34)cc2)c1 the results were DENV2 CPE 5, C2C12 statin 21, XiGFP reactiv 0, FGF22 binding -1, PglD inh 4 and E-selectin induc -1.
`CCC(=O)Nc1ccc2c(c1)C(=O)N(C)[C@@H]1CC[C@H](CC(=O)N[C@@H](C)c3ccccc3)O[C@H]1CO2` gave DENV2 CPE 62*, C2C12 statin -9, XiGFP reactiv 0, FGF22 binding 0, PglD inh 4 and E-selectin induc 0.
For CCCN1C[C@H](C)[C@@H](OC)CN(C)C(=O)c2ccc(NC(=O)C3CC3)cc2OC[C@H]1C the results were DENV2 CPE -2, C2C12 statin -3, XiGFP reactiv 0, FGF22 binding 0, PglD inh 0 and E-selectin induc 0.
Screening C[C@H]1CN([C@@H](C)CO)C(=O)Cc2cc(NS(=O)(=O)c3ccccc3)ccc2O[C@@H]1CN(C)C(=O)Nc1ccccc1 returned DENV2 CPE 23*, C2C12 statin 26, XiGFP reactiv 0, FGF22 binding 0, PglD inh 2 and E-selectin induc 0.
CC(C)CC(=O)Nc1cccc(C(C)O)c1 (stereo not given) was read as DENV2 CPE -4, XiGFP reactiv 0, FGF22 binding 43* and E-selectin induc 2.
`CC(=O)N(C)C[C@H]1Oc2ncc(C3=CCCC3)cc2C(=O)N([C@H](C)CO)C[C@@H]1C` gave DENV2 CPE 1, C2C12 statin -4, XiGFP reactiv 0, FGF22 binding 0, PglD inh 1 and E-selectin induc 0.
Screening C/C(=N\NC(=O)c1ccc(Cn2cc([N+](=O)[O-])cn2)o1)c1cccc(NC(=O)C(C)C)c1 returned DENV2 CPE 28*, XiGFP reactiv 0 and FGF22 binding 0.
`O=C(NNc1nc2c(F)cccc2s1)c1ccccc1` gave DENV2 CPE -5, C2C12 statin 0, XiGFP reactiv 0, FGF22 binding 0, PglD inh -4 and E-selectin induc 3.
`O=c1cc(O)n(-c2ccccc2)c(=S)[nH]1` gave C2C12 statin -4 and PglD inh -1.
`Cc1cccc(OCC(=O)Nc2cc(C)on2)c1` gave C2C12 statin 122* and PglD inh 2.
CCCCC(CC(O)COCC(C)C)C(=O)NN (stereo not given) was read as DENV2 CPE 5, XiGFP reactiv 0 and FGF22 binding 1.
`CO[C@H]1CN(C)C(=O)c2cc(NS(=O)(=O)c3ccc(C)cc3)ccc2OC[C@@H](C)N(C)C[C@@H]1C` gave DENV2 CPE 5, C2C12 statin -17, XiGFP reactiv 0, FGF22 binding 0, PglD inh 2 and E-selectin induc 0.
For C[C@@H]1CN([C@@H](C)CO)C(=O)c2cc(C#CC3CC3)cnc2O[C@H]1CN(C)C(=O)c1ccncc1 the results were C2C12 statin 24, XiGFP reactiv -1 and E-selectin induc 1.
Screening C[C@@H]1CN([C@H](C)CO)C(=O)c2cc(NC(=O)Nc3ccc(F)cc3)ccc2O[C@@H](C)CCCCO[C@H]1CN(C)S(=O)(=O)c1cccs1 returned DENV2 CPE 47*!, C2C12 statin 141*!, XiGFP reactiv 0, FGF22 binding 0, PglD inh -1 and E-selectin induc 3.
For O=c1[nH]c(Nc2ccccc2Cl)cc2ccccc12 the results were DENV2 CPE 2, C2C12 statin 136*, XiGFP reactiv 0, FGF22 binding 0 and PglD inh 1.
